In the library only some 2.6% were active in any assay of this set; here they are far more common.
SENP8 block-1 = inhibitors of human SENP8 protease | hit rate 1.2% among 330,000 | Q96LD8 | AID 2540 | purified SENP8, Z-RLRGG-aminoluciferin cleavage, luminescence | inhibition, % at 10 µM; in the data active = inhibition above about 50%
SENP7 inh = inhibitors of human SENP7 protease | Q9BQF6 | recombinant SENP7, Z-RLRGG-aminoluciferin luminescence, 40 min | inhibition, % at 5 µM | hit rate 1.5% among 330,000 | AID 434973;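 active = inhibition above about 50% at the single test dose, limit read from the data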
SENP8 block-2 = inhibitors of human SENP8 protease; recombinant SENP8, Nedd8 substrate fluorescence; Q96LD8; inhibition, % at 20 µM; hit rate 0.64% among 360,000; in the data active = inhibition mostly above about 40%, no sharp cut-off; inactive = mostly below about 27%
SENP6 inh = inhibitors of human SENP6 protease | Q9GZR1 | Recombinant SENP6 catalytic domain, aminoluciferin luminescence | inhibition, % at 10 µM | hit rate 1.8% among 330,000 | AID 2599;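 active = inhibition above about 50% at the single tested dose, limit read from the data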
Target sequence (Q9GZR1 628-1112 limits assumed): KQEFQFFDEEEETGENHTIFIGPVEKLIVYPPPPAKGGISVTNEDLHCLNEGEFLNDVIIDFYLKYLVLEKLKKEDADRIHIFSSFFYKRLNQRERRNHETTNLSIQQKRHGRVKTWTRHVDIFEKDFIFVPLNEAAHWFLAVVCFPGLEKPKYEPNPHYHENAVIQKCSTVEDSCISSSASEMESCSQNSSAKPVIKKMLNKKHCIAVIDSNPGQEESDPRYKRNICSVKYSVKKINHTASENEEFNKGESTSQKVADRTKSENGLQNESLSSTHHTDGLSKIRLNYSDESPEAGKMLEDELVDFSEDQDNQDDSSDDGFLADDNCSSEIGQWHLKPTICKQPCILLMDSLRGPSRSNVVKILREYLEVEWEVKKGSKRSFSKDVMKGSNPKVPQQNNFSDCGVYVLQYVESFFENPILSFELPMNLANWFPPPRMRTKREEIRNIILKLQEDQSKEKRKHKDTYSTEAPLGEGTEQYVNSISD
Platelet DG rel = platelet dense granule release activity; human platelet-rich plasma, SFLLRN dense granule ATP release, luminescence; hit rate 0.22% among 300,000; AID 1663; inhibition, %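 (compounds screened at 7.5 µM in platelet-rich plasma)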;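 active = mean replicate score, as percent of positive control, at or above 50; inconclusive = mean below 50 but at least one replicate at or above 50; inactive = mean and every replicate below 50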
SENP1 inh = inhibitors of human SENP1 SUMO protease catalytic domain | inhibition, % at 10 µM | Q9P0U3 | hit rate 0.21% among 360,000 | recombinant SENP1 catalytic domain, CyPet-SUMO1-YPet FRET cleavage | AID 624204;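 active = inhibition at least 30% at 10 µM, raw YFP signal under a set limit, fluorescence ratio 0.5 to 1.5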
Target sequence (Q9P0U3 419-644 limits assumed): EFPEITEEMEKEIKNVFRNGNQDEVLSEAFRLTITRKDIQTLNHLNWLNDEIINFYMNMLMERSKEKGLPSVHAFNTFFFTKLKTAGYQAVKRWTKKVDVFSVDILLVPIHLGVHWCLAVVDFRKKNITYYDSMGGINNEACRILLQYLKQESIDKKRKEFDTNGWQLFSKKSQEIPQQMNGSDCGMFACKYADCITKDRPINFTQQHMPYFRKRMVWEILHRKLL
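material = recombinant human SENP1 catalytic domain, His6-tagged | quantity = 20 pM enzyme | reagent = 25 nM SUMO1 FRET substrate | compound dosing = 10 µM single point, 0.5% DMSO | timing = 50 min enzyme reaction, room temperature, light-protected | detection = FRET, CFP and YFP emission | control set = no-enzyme low, enzyme-DMSO high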
Each line names hits and unclear results; the compound was inactive in the other large screens.

O=C(O)c1cccc(N2C(=O)/C(=C/c3ccc([N+](=O)[O-])cc3)C=C2c2ccccc2)c1	SENP1 inh 32.1
CCOC(=O)c1cc(S(=O)(=O)N2CCN(c3ccccc3OC)CC2)cn1C	none
O=C(N/N=C/c1ccccc1[N+](=O)[O-])c1ccc2c(c1)OCCO2	SENP6 inh 71.5
O=C(O)c1ccc2c(c1)C(=O)/C(=C\c1ccco1)C2=O	SENP1 inh 30.6
CCCOc1cccc(C(=O)Nc2cccc(NC(=O)c3ccco3)c2)c1	none
CCCCN(CC)c1nc(N)c(C#N)c(CC#N)c1C#N	none
CC(=O)Oc1ccc(-c2cc3ccccc3oc2=O)cc1	none
CCOC(=O)c1c(C)c(-c2ccccc2)n(CC(=O)N2CCCC2)c1C	Platelet DG rel 55.7
CC(=O)c1ccc(OCc2cc(C(=O)N(C)CC3COc4ccccc4O3)no2)cc1 (centres undefined)	none (no result: SENP8 block-1, SENP7 inh, SENP6 inh, Platelet DG rel)
O=C1NC(=S)S/C1=C\c1cc2ccccc2nc1N1CCCCC1	SENP1 inh 76.5
Cc1cccc(NC(=O)CNC(=O)c2ccc3c(c2)OCO3)n1	none
O=C(/C=C/Nc1ccccc1O)c1ccco1	SENP8 block-1 77.1, SENP7 inh 85.2, SENP6 inh 88.8
COc1ccccc1N(Cc1cc(=O)[nH]c2ccccc12)C(=O)C(C)C	none
Cc1[nH]c(=O)c(C#N)c(C)c1CSc1ncccn1	Platelet DG rel 49.7
C/C(=N\NC(=O)c1cc(-c2cccnc2)nc2ccccc12)c1ccc(O)cc1O	SENP1 inh 48.9
Cc1ccc(C(=O)OCC(=O)NC(C)c2ccccc2)s1 (centres undefined)	none (no result: Platelet DG rel)
Cc1cc(N2CCCC2)ccc1/C=C1/C(=O)N(C)C(=S)N1C	SENP1 inh 66.1
Cc1ccc(NC(=O)Nc2cccs2)nc1	none
COC(=O)c1c(NC(=O)/C=C/c2ccc3c(c2)OCO3)sc(C)c1C	none
CCOC(=O)CN1C(=O)S/C(=C/c2ccc(N3CCCCC3)o2)C1=O	none
Cc1csc(=O)n1CC(=O)OCC(=O)Nc1ccc(C(N)=O)cc1	none (no result: Platelet DG rel)
Cc1ccc(NC(=O)c2nsc(Cl)c2Cl)cc1	SENP7 inh 61.8, SENP6 inh 53.6
O=S(=O)(N=C1C=CC(=NS(=O)(=O)c2ccccc2)c2ccccc21)c1ccccc1	SENP8 block-2 74.4, SENP1 inh 60.0 (no result: SENP8 block-1, SENP7 inh, SENP6 inh, Platelet DG rel)
CCCN(CCC)c1ccc(/C=C/c2ccc3cc(OCC)ccc3n2)cc1	none (no result: SENP8 block-1, SENP7 inh, SENP6 inh)
COc1ccc(OC)c(-n2nnnc2SCC(=O)Nc2ccc3c(c2)OCCO3)c1	none
CN(C)c1ccc(N=Nc2ccccc2C(=O)OCC(=O)N2CCCCCC2)cc1	SENP8 block-2 56.6
O=C(Nc1ccc2c(c1)OCO2)c1n[nH]c(=O)c2ccccc12	SENP7 inh 62.0, SENP6 inh 66.7
COc1cccc2sc3cc(NCc4ccc(C)o4)ccc3c(=O)c12	SENP7 inh 57.6 (no result: Platelet DG rel)
CCOc1ccc2nc(SC(C)C(N)=O)[nH]c2c1 (centres undefined)	none
O=C(N/N=C/c1ccc(O)c(O)c1O)/C(=C/c1ccc([N+](=O)[O-])cc1)NC(=O)c1ccccc1	SENP8 block-2 71.9
COc1ccc(C=NNc2ccc(S(=O)(=O)Nc3ccccc3C(=O)O)cc2[N+](=O)[O-])c(OC)c1	SENP8 block-2 44.3 (no result: Platelet DG rel)
CC(C)(C)NC(=O)NC(=O)COc1ccccc1C#N	none
Nc1ccn([C@H]2CC[C@@H](CO)O2)c(=O)n1	none
COc1ccc(S(=O)(=O)N(C)CC(=O)Nc2ccc3c(c2)OCO3)cc1OC	Platelet DG rel 70.7
Cc1nc(-c2cccc(NS(=O)(=O)c3cccc4ccccc34)c2)cs1	none
CCOC(=O)c1ccc(N=Cc2nc(-c3ccccc3)oc2OC(C)=O)cc1	none
CCN(CC)c1ccc2c(-c3ccc(S(=O)(=O)O)cc3S(=O)(=O)[O-])c3ccc(=[N+](CC)CC)cc-3oc2c1	SENP1 inh 33.6
O=C(Nc1ccc2c(c1)OCCO2)c1cc(F)c(F)cc1Cl	none
CN(C)c1cccc(C(=O)OCC(=O)Nc2ccccc2Sc2ccccc2)c1	none
CN1CCc2c(sc(NC(=O)Cc3ccccc3)c2C(N)=O)C1	none
CCN(CC)CCN1C(=O)C(=O)/C(=C(/O)c2ccc3c(c2)CC(C)O3)C1c1ccc(OC)cc1 (centres undefined)	none
CCOc1ccc(/C=C2\SC(=S)N(C(C(=O)O)c3ccccc3)C2=O)cc1OC (centres undefined)	none
O=[N+]([O-])c1cc(N=Nc2ccc3ccccc3c2)ccc1O	Platelet DG rel 54.5 (no result: SENP8 block-1, SENP7 inh, SENP6 inh)
COc1ccccc1C(=O)n1nc(-c2cccnc2)nc1NCc1ccccc1	none (no result: SENP8 block-1, SENP7 inh, SENP6 inh)
COc1ccc(C(=O)/C(C#N)=N/Nc2ccc([N+](=O)[O-])cc2)cc1	SENP8 block-2 39.5
COc1ccc(C(=O)Nc2ccccc2C(=O)N/N=C/c2ccncc2)cc1OC	Platelet DG rel 63.9
C=CCOc1ccc(/C=C2\SC(=S)N(C(C(=O)O)c3ccccc3)C2=O)cc1 (centres undefined)	SENP8 block-2 41.5 (no result: SENP8 block-1, SENP7 inh, SENP6 inh)
Cc1ccc(-c2nnc3sc(CCc4ccccc4)nn23)cc1	none
C=C(C)C(=O)Oc1ccc(N2C(=O)CCC2=O)cc1	none
Cc1[nH]n(-c2ccccc2)c(=O)c1C(c1cccc([N+](=O)[O-])c1)c1c(C)[nH]n(-c2ccccc2)c1=O	SENP8 block-2 49.2
CCC(=O)N1CCc2cc(Br)cc(S(=O)(=O)N3CCCC(C(=O)O)C3)c21 (centres undefined)	none
O=C1C=C(O)c2cccc(O)c2C1=O	SENP8 block-2 45.1, SENP6 inh 66.5 (no result: Platelet DG rel)
O=C(NC(=O)c1ccccc1O)c1ccc2c(c1)CCO2	SENP8 block-1 51.0, SENP6 inh 65.0
CCOc1ccc2oc(C(=O)Nc3ccc(C)cn3)c(C)c2c1	none (no result: SENP8 block-1, SENP7 inh, SENP6 inh, Platelet DG rel)
COc1cc(N=Nc2cccc(S(N)(=O)=O)c2)c2ccccc2c1N	SENP1 inh 48.0 (no result: SENP8 block-1, SENP7 inh, SENP6 inh)
CN1C(=O)/C(=C2\SC(N)=NC2=O)c2ccccc21	SENP8 block-2 42.6
Nc1n[nH]c(N)c1N=Nc1ccc(Cl)cc1	SENP8 block-2 54.5
O=c1c2ccccc2cnn1-c1nc2ccccc2[nH]1	Platelet DG rel 73.9 (no result: SENP8 block-1, SENP7 inh, SENP6 inh)
O=C(O)c1cc2cccc(S(=O)(=O)N3CCCCC3)c2cc1O	none
CC(=O)N(c1ccccc1Cl)S(=O)(=O)c1ccc(Cl)cc1	none
O=C(Nc1ccc2ccccc2n1)Nc1ccccc1F	none
CCS(=O)(=O)Nc1ccc(-c2nnc(SCC(=O)OC)o2)cc1	Platelet DG rel 50.1
Cc1ccccc1C(=O)Nc1sc2c(c1C(=O)O)CCC2	SENP8 block-1 56.7, SENP6 inh 70.2
Nc1nnc(SCC(=O)OCC(=O)c2ccccc2)s1	none
CN1CCS/C1=C/C=C1\SC(=S)N(CC(=O)O)C1=O	SENP1 inh 65.5
COC(=O)N1CCN(c2ccc(Cl)c(Cl)c2)CC1	none

Screening data (PubChem BioAssay)
